Results published in ChEMBL document CHEMBL4732167, “Structure based design, synthesis, and biological evaluation of imidazole derivatives targeting dihydropteroate synthase enzyme” (Bioorg Med Chem Lett, 2021).
≈ marks a conversion by molar mass, not a printed value.

System: Staphylococcus aureus
Test: Antibacterial activity against Staphylococcus aureus MTCC 96 assessed as bacterial growth inhibition
Format: functional
Details: not given

Row | SMILES | MIC
1 | CC(=O)c1c(C)nc(SCC(=O)Nc2ccc(OC(=O)c3ccco3)cc2)n1-c1ccc(F)cc1 | 500 µg/mL (≈ 1010 µM)
2 | O=C(N[C@H](CO)[C@H](O)c1ccc([N+](=O)[O-])cc1)C(Cl)Cl [CHLORAMPHENICOL] | 50 µg/mL (≈ 155 µM)

System: Escherichia coli
Test: Antibacterial activity against Escherichia coli MTCC 443 assessed as bacterial growth inhibition
Format: functional
Details: not given

Row | SMILES | MIC
3 | CC(=O)c1c(C)nc(SCC(=O)Nc2ccc(OC(=O)c3ccco3)cc2)n1-c1ccc(F)cc1 | 100 µg/mL (≈ 203 µM)
4 | O=C(N[C@H](CO)[C@H](O)c1ccc([N+](=O)[O-])cc1)C(Cl)Cl [CHLORAMPHENICOL] | 50 µg/mL (≈ 155 µM)

System: Pseudomonas aeruginosa
Test: Antibacterial activity against Pseudomonas aeruginosa MTCC 1688 assessed as bacterial growth inhibition
Format: functional
Details: not given

Row | SMILES | MIC
5 | CC(=O)c1c(C)nc(SCC(=O)Nc2ccc(OC(=O)c3ccco3)cc2)n1-c1ccc(F)cc1 | 250 µg/mL (≈ 507 µM)
6 | O=C(N[C@H](CO)[C@H](O)c1ccc([N+](=O)[O-])cc1)C(Cl)Cl [CHLORAMPHENICOL] | 50 µg/mL (≈ 155 µM)

System: Aspergillus niger
Test: Antifungal activity against Aspergillus niger MTCC 282 assessed as fungal growth inhibition
Format: functional
Details: not given

Row | SMILES | MFC
7 | CC(=O)c1c(C)nc(SCC(=O)Nc2ccc(OC(=O)c3ccco3)cc2)n1-c1ccc(F)cc1 | 500 µg/mL (≈ 1010 µM)

System: Candida albicans
Test: Antifungal activity against Candida albicans MTCC 227 assessed as fungal growth inhibition
Format: functional
Details: not given

Row | SMILES | MFC
8 | CC(=O)c1c(C)nc(SCC(=O)Nc2ccc(OC(=O)c3ccco3)cc2)n1-c1ccc(F)cc1 | 500 µg/mL (≈ 1010 µM)

System: Streptococcus pyogenes
Test: Antibacterial activity against Streptococcus pyogenes MTCC 442 assessed as bacterial growth inhibition
Format: functional
Details: not given

Row | SMILES | MIC
9 | CC(=O)c1c(C)nc(SCC(=O)Nc2ccc(OC(=O)c3ccco3)cc2)n1-c1ccc(F)cc1 | 250 µg/mL (≈ 507 µM)
10 | O=C(N[C@H](CO)[C@H](O)c1ccc([N+](=O)[O-])cc1)C(Cl)Cl [CHLORAMPHENICOL] | 50 µg/mL (≈ 155 µM)

System: Aspergillus clavatus
Test: Antifungal activity against Aspergillus clavatus MTCC 1323 assessed as fungal growth inhibition
Format: functional
Details: not given

Row | SMILES | MFC
11 | CC(=O)c1c(C)nc(SCC(=O)Nc2ccc(OC(=O)c3ccco3)cc2)n1-c1ccc(F)cc1 | 500 µg/mL (≈ 1010 µM)

System: Mycobacterium tuberculosis
Test: Antibacterial activity against Mycobacterium tuberculosis H37Rv assessed as bacterial growth inhibition
Format: functional
Details: not given

Row | SMILES | MIC
12 | CC(=O)c1c(C)nc(SCC(=O)Nc2ccc(OC(=O)c3ccco3)cc2)n1-c1ccc(F)cc1 | 250 µg/mL (≈ 507 µM)

System: Plasmodium falciparum
Test: Antimalarial activity against Plasmodium falciparum assessed as parasite growth inhibition
Format: functional, organism-based
Details: not given

Row | SMILES | IC50
13 | CC(=O)c1c(C)nc(SCC(=O)Nc2ccc(OC(=O)c3ccco3)cc2)n1-c1ccc(F)cc1 | 0.36 µg/mL (≈ 0.729 µM)

System: Bacteria
Test: Antibacterial activity against ESBL-producing bacteria assessed as bacterial growth inhibition
Format: functional
Details: not given
Summary of the method: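 Values are minimum inhibitory concentrations (MIC) in µg/mL, determined at an outside microbiology laboratory.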

Row | SMILES | MIC
14 | CC(=O)c1c(C)nc(SCC(=O)Nc2ccc(OC(=O)c3ccco3)cc2)n1-c1ccc(F)cc1 | 125 µg/mL (≈ 253 µM)

System: Enterococcus
Test: Antibacterial activity against vancomycin-resistant Enterococcus assessed as inhibition of bacterial growth
Format: functional
Details: not given
Summary of the method: (§1)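 Growth inhibition of the drug-resistant strain was read out as the minimum inhibitory concentration (MIC), reported in µg/mL. The same protocol was also run on an ESBL strain.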

Row | SMILES | MIC
15 | CC(=O)c1c(C)nc(SCC(=O)Nc2ccc(OC(=O)c3ccco3)cc2)n1-c1ccc(F)cc1 | 500 µg/mL (≈ 1010 µM)

System: Staphylococcus aureus
Test: Antibacterial activity against methicillin-resistant Staphylococcus aureus assessed as inhibition of bacterial growth
Format: functional
Details: not given
Summary of the method: as §1

Row | SMILES | MIC
16 | CC(=O)c1c(C)nc(SCC(=O)Nc2ccc(OC(=O)c3ccco3)cc2)n1-c1ccc(F)cc1 | 1000 µg/mL (≈ 2030 µM)

System: not listed separately
Test: Antioxidant activity assessed as DPPH radical scavenging activity at 25 ug/ml (reference value: 22 to 40.2 %)
Format: functional
Details: dose 25.0 µg/ml
Summary of the method: (§2)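 DPPH radical scavenging was measured at 0, 25, 50, 75 and 100 µg/ml of each compound. Ascorbic acid was the reference.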

Row | SMILES | Activity
17 | CC(=O)c1c(C)nc(SCC(=O)Nc2ccc(OC(=O)c3ccco3)cc2)n1-c1ccc(F)cc1 | 34.6%

System: not listed separately
Test: Antioxidant activity assessed as DPPH radical scavenging activity at 50 ug/ml (reference value: 22 to 40.2 %)
Format: functional
Details: dose 50.0 µg/ml
Summary of the method: as §2

Row | SMILES | Activity
18 | CC(=O)c1c(C)nc(SCC(=O)Nc2ccc(OC(=O)c3ccco3)cc2)n1-c1ccc(F)cc1 | 48.2%

System: not listed separately
Test: Antioxidant activity assessed as DPPH radical scavenging activity at 75 ug/ml (reference value: 22 to 40.2 %)
Format: functional
Details: dose 75.0 µg/ml
Summary of the method: as §2

Row | SMILES | Activity
19 | CC(=O)c1c(C)nc(SCC(=O)Nc2ccc(OC(=O)c3ccco3)cc2)n1-c1ccc(F)cc1 | 66.7%

System: not listed separately
Test: Antioxidant activity assessed as DPPH radical scavenging activity at 100 ug/ml (reference value: 22 to 40.2 %)
Format: functional
Details: dose 100.0 µg/ml
Summary of the method: as §2

Row | SMILES | Activity
20 | CC(=O)c1c(C)nc(SCC(=O)Nc2ccc(OC(=O)c3ccco3)cc2)n1-c1ccc(F)cc1 | 82.1%

System: not listed separately
Test: Antioxidant activity assessed as nitric oxide radical scavenging activity at 25 ug/ml (reference value: 25.8 to 41.6 %)
Format: functional
Details: dose 25.0 µg/ml
Summary of the method: (§3)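 Nitric oxide radical scavenging was tested at 0, 25, 50, 75 and 100 µg/ml of compound.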

Row | SMILES | Activity
21 | CC(=O)c1c(C)nc(SCC(=O)Nc2ccc(OC(=O)c3ccco3)cc2)n1-c1ccc(F)cc1 | 45.2%

System: not listed separately
Test: Antioxidant activity assessed as nitric oxide radical scavenging activity at 50 ug/ml (reference value: 25.8 to 41.6 %)
Format: functional
Details: dose 50.0 µg/ml
Summary of the method: as §3

Row | SMILES | Activity
22 | CC(=O)c1c(C)nc(SCC(=O)Nc2ccc(OC(=O)c3ccco3)cc2)n1-c1ccc(F)cc1 | 67.4%

System: not listed separately
Test: Antioxidant activity assessed as nitric oxide radical scavenging activity at 75 ug/ml (reference value: 25.8 to 41.6 %)
Format: functional
Details: dose 75.0 µg/ml
Summary of the method: as §3

Row | SMILES | Activity
23 | CC(=O)c1c(C)nc(SCC(=O)Nc2ccc(OC(=O)c3ccco3)cc2)n1-c1ccc(F)cc1 | 79.6%

System: not listed separately
Test: Antioxidant activity assessed as nitric oxide radical scavenging activity at 100 ug/ml (reference value: 25.8 to 41.6 %)
Format: functional
Details: dose 100.0 µg/ml
Summary of the method: as §3

Row | SMILES | Activity
24 | CC(=O)c1c(C)nc(SCC(=O)Nc2ccc(OC(=O)c3ccco3)cc2)n1-c1ccc(F)cc1 | 81.7%

System: not listed separately
Test: Antioxidant activity assessed as hydrogen peroxide radical scavenging activity at 25 ug/ml (reference value: 23.6 to 43.1 %)
Format: functional
Details: dose 25.0 µg/ml
Summary of the method: (§4)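 Hydrogen peroxide scavenging was measured across a compound series of 0, 25, 50, 75 and 100 µg/ml.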

Row | SMILES | Activity
25 | CC(=O)c1c(C)nc(SCC(=O)Nc2ccc(OC(=O)c3ccco3)cc2)n1-c1ccc(F)cc1 | 55.9%

System: not listed separately
Test: Antioxidant activity assessed as hydrogen peroxide radical scavenging activity at 50 ug/ml (reference value: 23.6 to 43.1 %)
Format: functional
Details: dose 50.0 µg/ml
Summary of the method: as §4

Row | SMILES | Activity
26 | CC(=O)c1c(C)nc(SCC(=O)Nc2ccc(OC(=O)c3ccco3)cc2)n1-c1ccc(F)cc1 | 64.8%

System: not listed separately
Test: Antioxidant activity assessed as hydrogen peroxide radical scavenging activity at 75 ug/ml (reference value: 23.6 to 43.1 %)
Format: functional
Details: dose 75.0 µg/ml
Summary of the method: as §4

Row | SMILES | Activity
27 | CC(=O)c1c(C)nc(SCC(=O)Nc2ccc(OC(=O)c3ccco3)cc2)n1-c1ccc(F)cc1 | 76.5%

System: not listed separately
Test: Antioxidant activity assessed as hydrogen peroxide radical scavenging activity at 100 ug/ml (reference value: 23.6 to 43.1 %)
Format: functional
Details: dose 100.0 µg/ml
Summary of the method: as §4

Row | SMILES | Activity
28 | CC(=O)c1c(C)nc(SCC(=O)Nc2ccc(OC(=O)c3ccco3)cc2)n1-c1ccc(F)cc1 | 85.1%
